{"source": "paper PMC5989829", "about": "(Acta Pharmaceutica Sinica. B, 2017)", "key": {"[1]": {"test_system": "calf-thymus DNA (CT-DNA)", "settings": "cited from earlier work"}, "[2]": {"test_system": "necrotic muscle", "assay": "Self-blocking experiment in muscular necrosis model rats", "assay_type": "in vivo, rat", "settings": "24 h"}, "[3]": {"test_system": "A549 necrotic cells", "assay": "Nuclear extraction from necrotic A549 cells incubated with tracer", "assay_type": "cell-based, human", "settings": "50 μmol/L"}, "[4]": {"settings": "human, even pregnant women and newborn babies, cited from earlier work"}, "[5]": {"test_system": "calf-thymus DNA (CT-DNA)", "assay": "UV–vis spectroscopic study of interaction with CT-DNA", "assay_type": "binding", "settings": "25 °C, increasing CT-DNA"}, "[6]": {"test_system": "necrotic liver and necrotic muscle", "assay": "Fluorescence microscopy of liver and muscle cryostat slices from model rats", "assay_type": "in vivo, rat", "settings": "i.v. 2.0 mg/kg, 12 h to 8 days, λex=620 nm, λem=680 nm"}, "[7]": {"test_system": "calf-thymus DNA (CT-DNA)", "assay": "Competitive study with ethidium bromide on CT-DNA", "assay_type": "binding", "procedure,_shortened": "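CT-DNA prepared in 5 mmol/L Tris-HCl/50 mmol/L NaCl, pH 7.4, stirred at 4 °C for three days; concentration set by A260 (ε=6600 L/mol.cm). Test compound (stock 6.0×10−4 mol/L) titrated into 2.5 mL CT-DNA–ethidium bromide (CT-DNA 6.0×10−5 mol/L) to ratios 0 to 7/30. Fluorescence read at 25 °C, λex 530/λem 604 nm. Ksv from Stern–Volmer fit of I0/I versus compound concentration.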"}, "[8]": {"test_system": "A549 cells", "assay": "Fluorescence microscopy of necrotic and viable A549 cells", "assay_type": "cell-based, human", "settings": "50 μmol/L, 30 min, co-staining with Hoechst 33342 and PI"}, "[9]": {"settings": "cited from earlier work; for Water solubility: must be dissolved in organic solvents such as DMSO"}, "[10]": {"assay": "Water solubility", "assay_type": "physicochemical", "settings": "can be dissolved in PBS or saline"}, "[11]": {"test_system": "necrotic liver and necrotic muscle", "assay_type": "in vivo, rat"}, "[12]": {"test_system": "necrotic liver and necrotic muscle", "assay": "Autoradiography of necrotic/normal liver and partially necrotic muscle sections", "assay_type": "in vivo, rat", "settings": "24 h after intravenous injection", "procedure,_shortened": "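Rats (male SD, 260–280 g) on 0.1% KI drinking water from 3 days before study. Liver necrosis: right-lobe hilum clamped 3 h, then reperfused; muscle necrosis induced with absolute ethanol. Labelled test compound (14.8 MBq/kg, 2.0 mg/kg) in PBS given i.v. via tail vein; sacrifice at 12, 24, 72 h, 8 day (n=5 each). Frozen 30 μm sections cut at −20 °C, 3 h phosphor-screen exposure, then H&E for co-localization.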"}, "[13]": {"assay": "In vitro stability of the radiotracer in rat serum", "assay_type": "in vitro ADME", "settings": "stored in rat serum at 37 °C, up to 8 days", "procedure,_shortened": "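Radiolabelled test compound mixed with rat serum (1:9 volume ratio) and kept at 37 °C. Sampled at 0.5, 4 h, 1, 2, 3 and 8 day. Label integrity assessed by TLC.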"}, "[14]": {"assay": "Pharmacokinetics", "assay_type": "in vivo, rat", "settings": "normal rats, i.v. 14.8 MBq/kg in PBS, non-compartmental, mean±SD, n=6", "procedure,_shortened": "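Six healthy rats dosed i.v. with radiolabelled test compound (14.8 MBq/kg) in PBS. 10 μL tail-slit blood samples drawn at 5, 10, 30 min and 1, 2, 4, 6, 8, 12, 24, 48 h. Samples γ-counted with decay and background correction and expressed as MBq per liter. Parameters derived by non-compartmental analysis; mean±SD.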"}, "[15]": {"settings": "γ counting, 24 h after i.v. 14.8 MBq/kg, model rats"}}, "note": "Read-outs that look alike come from different tables or passages of the source.", "data": [{"molecule": "Nc1ccc2c(c1)C(=O)c1ccccc1C2=O", "note": "[2-aminoanthraquin]", "values": [{"measurement": "Binding constant with CT-DNA", "setting": "[1]", "result": "1.25×10^3 L/(mol/L)"}]}, {"molecule": "Cc1cc(-c2ccc(/N=N/c3ccc4c(S(=O)(=O)O)cc(S(=O)(=O)O)c(N)c4c3O)c(C)c2)ccc1/N=N/c1ccc2c(S(=O)(=O)O)cc(S(=O)(=O)O)c(N)c2c1O", "note": "[EB, Evans blue]", "values": [{"measurement": "Radioactivity of ^131I-EB in necrotic muscle blocked", "setting": "[2]; 10 mg/kg EB", "result": "about 65%"}, {"measurement": "Uptake in necrotic cell nuclei", "setting": "[3]; 15 min incubation", "result": 82.3, "unit": "%"}, {"measurement": "Uptake in necrotic cell nuclei", "setting": "[3]; 2 h incubation", "result": 79.2, "unit": "%"}, {"measurement": "Adverse reactions in clinical use", "setting": "[4]; ref 24, 25", "result": "without adverse reactions"}, {"measurement": "Adverse reactions in clinical use", "setting": "[4]; ref 41, 42", "result": "without any adverse reactions"}, {"measurement": "Change of UV–vis absorption bands on addition of CT-DNA", "setting": "[5]", "result": "significant hypochromism accompanied with a red shift"}, {"measurement": "Retention in necrotic tissues by fluorescence microscopy", "setting": "[6]", "result": "Selective retention of EB in necrotic tissues up to 8 days"}, {"measurement": "Ksv (Stern–Volmer quenching constant; binding constant with CT-DNA)", "setting": "[7]; CT-DNA-ethidium bromide displacement, 25 °C, λex=530 nm", "result": "5.08×10^5 L/(mol/L)"}, {"measurement": "Binding constant with CT-DNA relative to 2-aminoanthraquin", "setting": "[7]; EB versus 2-aminoanthraquin", "result": 400, "unit": "times"}, {"measurement": "Cellular localisation", "setting": "[8]", "result": "specifically located in the nuclei of necrotic cell"}]}, {"molecule": "Cc1cc(O)c2c(=O)c3c(O)cc(O)c4c5c(O)cc(O)c6c(=O)c7c(O)cc(C)c8c1c2c(c34)c(c78)c65", "note": "[Hyp, Hypericin]", "values": [{"measurement": "Solubility", "setting": "[9]", "result": "nearly insoluble in water and most nonpolar solvents"}]}, {"molecule": "^131I-evans blue [^131I-EB]", "values": [{"measurement": "Uptake in necrotic muscle", "setting": "[2]; coinjected with excessive cold EB (10 mg/kg), n=3, P<0.01", "result": "0.47±0.07", "unit": "%ID/g"}, {"measurement": "Uptake in necrotic muscle", "setting": "[2]; non-blocking group, n=3", "result": "1.35±0.22", "unit": "%ID/g"}, {"measurement": "Water solubility", "setting": "[10]", "result": "highly water-soluble"}, {"measurement": "Time of highest uptake in necrotic liver and muscle", "setting": "[11]; time points 12, 24, 72 h and 8 day", "result": 24, "unit": "h"}, {"measurement": "Time of highest radioactivity in normal tissue", "setting": "[11]; time points 12, 24, 72 h and 8 day, especially normal liver, spleen, kidney", "result": 12, "unit": "h"}, {"measurement": "Ratio of uptake in necrotic muscle to normal muscle", "setting": "[11]; γ counting, 8th day after i.v. 14.8 MBq/kg, model rats", "result": 7.43, "unit": "times"}, {"measurement": "Radioactivity ratio of necrotic to viable (normal) liver", "setting": "[11]; [15]", "result": 3.41}, {"measurement": "Radioactivity ratio of necrotic to viable (normal) muscle", "setting": "[11]; [15]", "result": 11.82}, {"measurement": "Radioactivity ratio of necrotic to normal liver", "setting": "[12]", "result": 4.26}, {"measurement": "Radioactivity ratio of necrotic to normal muscle", "setting": "[12]", "result": 10.2}, {"measurement": "In vitro stability (radiolabeling stability by TLC)", "setting": "[13]", "result": "over 90%"}, {"measurement": "Uptake in necrotic cell nuclei", "setting": "[3]; 15 min incubation", "result": 82.3, "unit": "%"}, {"measurement": "Uptake in necrotic cell nuclei", "setting": "[3]; 2 h incubation", "result": 79.2, "unit": "%"}, {"measurement": "AUC0–t", "setting": "[14]", "result": "564.82±27.55", "unit": "MBq/L ·h"}, {"measurement": "AUC0–∞", "setting": "[14]", "result": "737.28±62.32", "unit": "MBq/L ·h"}, {"measurement": "CLz (clearance)", "setting": "[14]", "result": "0.35 ± 0.067", "unit": "mL/min/kg"}, {"measurement": "Cmax (peak concentration)", "setting": "[14]", "result": "96.84±10.05", "unit": "MBq/L"}, {"measurement": "Tmax (peak time)", "setting": "[14]", "result": "4.98 ± 0", "unit": "min"}, {"measurement": "t1/2z (elimination half-life)", "setting": "[14]", "result": "24.40 ± 3.64", "unit": "h"}]}, {"molecule": "^131I-hypericin", "values": [{"measurement": "Water solubility", "setting": "[9]", "result": "water-insoluble"}]}, {"molecule": "^131I-sennidin A", "values": [{"measurement": "Water solubility", "setting": "[9]", "result": "water-insoluble"}]}]}
